# PDI turbidity – inhibitors of human PDI, primary screen, biochemical, turbidity, single point, plate reader; PDI insulin aggregation turbidity, A650, 90 min; 350,000 tested, 0.052% active; inhibition, % at 10 µM;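 active = mean inhibition across replicates of 30% or more, whatever share of single replicates reach that level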
# S100A4 MyoIIA – inhibitors of S100A4-myosin IIA peptide binding, primary screen, biochemical, fluorescence polarization, TAMRA-MyoIIA peptide. inhibition, % at 10.7 µM. Protein S100-A4 (Homo sapiens), P26447. 360,000 tested, 0.14% active. AID 652163, 2013;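 active = mean inhibition of at least 70% across replicates, with every replicate also reaching that level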
# Target sequence (P26447 whole entry, looked up): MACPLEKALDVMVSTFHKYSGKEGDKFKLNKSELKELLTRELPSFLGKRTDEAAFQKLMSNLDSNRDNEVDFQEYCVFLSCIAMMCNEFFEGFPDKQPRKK
#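 Material: human S100A4 monomer with TAMRA-labelled myosin IIA peptide; buffer or medium: HEPES pH 7.2 with CaCl2, KCl, NaCl, DTT, Triton; compound dosing: one concentration per compound; schedule: 5 min incubation before reading; benchmarks: neutral control DMSO, positive control TFP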
# GSIS activator – GLuc luminescence reporter in INS-1E cells, primary screen for activators of glucose-dependent secretion of insulin | INS-1E GLuc reporter insulin secretion, 2-3 h | activation, % at 16.6 µM | 370,000 tested, 0.61% active | AID 743287, 2014;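 active = lowest replicate activation of at least 40%, so every replicate reaches that level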;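 note: 0% = median of neutral control wells and 100% = median of IBMX positive control wells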
# ERp5 block – inhibitors of ERp5-driven insulin aggregation, primary screen, biochemical, turbidity, absorbance 650 nm, single point. 90 min. AID 651711, 2012. Protein disulfide-isomerase A6 (Homo sapiens), Q15084. 350,000 tested, 0.05% active. inhibition, % at 9.99 µM;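 active = mean replicate inhibition above about 25%, with every replicate also reaching it, limit read from the data, passing the limit was not always enough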
# SIRT5 inh – SIRT5 desuccinylase inhibitors, primary screen, biochemical, fluorescence imaging, single point, set 5 | Purified SirT5, succinyl-peptide AMC, trypsin-coupled fluorescence | inhibition, % at 15 µM | 330,000 tested, 1.1% active; in the data active = inhibition above about 15%
# Target sequence (Q9NXA8 whole entry, looked up): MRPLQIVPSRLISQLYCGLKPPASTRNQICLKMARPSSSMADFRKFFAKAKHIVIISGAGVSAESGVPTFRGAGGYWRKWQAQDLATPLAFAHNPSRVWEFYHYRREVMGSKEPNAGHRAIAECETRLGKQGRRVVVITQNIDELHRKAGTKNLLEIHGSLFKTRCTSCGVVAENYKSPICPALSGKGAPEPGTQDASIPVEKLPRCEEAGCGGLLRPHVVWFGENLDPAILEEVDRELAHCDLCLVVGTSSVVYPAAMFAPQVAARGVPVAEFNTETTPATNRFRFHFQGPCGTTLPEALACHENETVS
# Starred values were filed as active, the others as inactive; ? = inconclusive; nt = no result shown. Sampled rows, rich in hits. Any-hit rate of the full collection: about 1.5%.
SMILES,PDI turbidity,S100A4 MyoIIA,GSIS activator,ERp5 block,SIRT5 inh
COc1ccc(CC(=O)OCC(=O)c2ccc(OC)c(OC)c2)cc1,-4.3,-3.4,40.8*,3.9,2.0
CCCc1cc(CCC)n2nc(N)nc2n1,-3.2,1.5,28.1,3.2,-2.1
OCCN1CCSC1=S,10.4,6.7,45.2*,-2.6,-2.3
CS(=O)(=O)Nc1cccc(NC(=O)c2cccc3c(-c4ccc(F)c(F)c4)coc23)c1,-5.0,2.5,-2.7,0.0,15.1*
C[C@@H]1CN([C@@H](C)CO)S(=O)(=O)c2ccc(C#Cc3ccc(F)cc3)cc2O[C@H]1CN(C)S(=O)(=O)c1ccc(F)cc1,nt,-3.2,-5.4,-1.2,23.0*
C[C@H]1CCCCO[C@H](CN(C)CC2CC2)[C@@H](C)CN([C@@H](C)CO)C(=O)c2cc(NC(=O)C3CCCCC3)ccc2O1,nt,2.4,-6.7,0.7,-0.5
O=C(C[C@H]1C[C@@H]2c3cc(NC(=O)C4CCC4)ccc3O[C@@H]2[C@@H](CO)O1)NC1CCCCC1,nt,-30.4,-11.6,0.2,7.8
CC(=O)N(C)C[C@H]1Oc2ncc(-c3ccccc3C)cc2C(=O)N([C@H](C)CO)C[C@@H]1C,nt,1.9,12.0,-2.6,1.2
CCOc1ccccc1NC(=O)CSc1ccc(-c2ccco2)nn1,20.2,-4.9,60.7*,-19.0,0.3
Cc1ccc(CNC(=O)CCCC(=O)c2ccccc2)cc1,3.7,-8.1,31.8,-1.2,-1.3
COCCNC(=O)/C(C#N)=C/c1cc(C)n(-c2ccc(C)cc2)c1C,-0.4,12.4,4.6,?,5.0
CCOC(=O)Nc1ccc2c(c1)Sc1ccccc1N2C(=O)CCN1CCOCC1,-12.2,nt,107.3*,nt,nt
CC(C(=O)Nc1ccc(F)c(F)c1F)N(C)Cc1cccs1 (stereo not drawn),-1.1,4.0,6.7,2.8,16.3*
COc1ccccc1N1CCN(C(=O)c2noc(C)c2[N+](=O)[O-])CC1,-4.1,2.5,56.9*,2.3,0.4
O=C(OCc1c(-c2ccccc2)ncc2ccccc12)c1cccs1,-1.6,-7.0,54.9*,0.2,0.5
CCOC(=O)Nc1ccc2c(c1)N(C(=O)CCN1CCN(C)CC1)c1ccccc1S2,-6.8,nt,nt,nt,nt
COCCOC(=O)N1C(=O)[C@@]2(c3cc(C#Cc4ccc(OC)cc4)ccc31)[C@H](c1ccccc1OCCO)N1[C@H](c3ccccc3)[C@H](c3ccccc3)OC(=O)[C@H]1[C@@H]2C(=O)NC[C@H](O)c1ccccc1,nt,-2.0,nt,4.6,-6.4
Cc1cc(C(=O)Nc2cccc3c2O[C@H](CN(C)CC2CCCCC2)[C@H](C)CN([C@H](C)CO)C3=O)n(C)n1,nt,3.3,7.0,-3.1,4.1
COc1ccc(Cl)cc1-c1cc(C(=O)Nc2ccccc2)[nH]n1,-7.0,-5.1,-34.7,-2.1,nt
CCOC(=O)N1CCN(c2nc(-c3cccs3)nc3ccccc23)CC1,9.3,-1.4,2.8,2.7,nt
CCOC(=O)C1=C(C)N=c2sc(=Cc3ccc(OCC(=O)O)cc3)c(=O)n2C1c1ccc(Cl)cc1 (stereo not drawn),0.4,14.4,-1.3,6.1,20.9*
O=C(CN1CCOCC1)N1CCCCN2[C@H](CO)[C@@H](c3ccc(-c4ccccc4F)cc3)[C@@H]2C1,nt,-2.9,-6.2,-5.0,1.0
CC(C)C1CC2=C(C(=O)OC(C)(C)O2)C(c2ccc(Cl)cc2)O1 (stereo not drawn),nt,1.6,nt,7.9,-0.2
C[C@H]1CN([C@@H](C)CO)C(=O)Cc2cc(NC(=O)CCC(F)(F)F)ccc2O[C@@H]1CN(C)S(=O)(=O)c1ccc(Cl)cc1,nt,1.7,6.2,9.0,nt
C[C@@H]1CN([C@@H](C)CO)C(=O)Cc2cc(NS(=O)(=O)c3ccc(Cl)cc3)ccc2O[C@H]1CN(C)Cc1ccc(Oc2ccccc2)cc1,nt,-32.8,-9.2,-5.4,23.9*
SMILES,PDI turbidity,S100A4 MyoIIA,GSIS activator,ERp5 block,SIRT5 inh
COc1ccc(C(=O)N(C)C2(C)CCS(=O)(=O)C2)cc1OC (stereo not drawn),-0.8,183.5*,0.6,0.7,-1.9
Cc1noc(C)c1NC(=O)N(C)C[C@H]1Oc2ccc(NC(=O)NC(C)C)cc2CC(=O)N([C@H](C)CO)C[C@H]1C,nt,3.2,22.9,-0.8,20.9*
COc1ccc(S(=O)(=O)N2CCCCN3[C@H](CO)[C@H](c4ccc(C#CC(C)C)cc4)[C@H]3C2)cc1,nt,1.6,-25.1,0.0,19.9*
C[C@@H]1CN([C@@H](C)CO)S(=O)(=O)c2ccc(C3=CCCC3)cc2O[C@H]1CN(C)Cc1cccc(C(=O)O)c1,nt,13.7,-10.2,-0.5,3.9
COCC(=O)N1C[C@@H](C)[C@H](OC)CN(C)C(=O)c2cc(NC(=O)c3cc(C)on3)ccc2OC[C@H]1C,nt,-1.2,-4.2,1.3,-2.1
Cc1noc(C)c1S(=O)(=O)Nc1ccc2c(c1)C(=O)N([C@H](C)CO)C[C@H](C)[C@@H](CN(C)Cc1ccc(Cl)c(Cl)c1)OCCCC[C@@H](C)O2,nt,-0.7,-9.7,-10.4,1.9
CC(=O)Nc1cccc(NC(=O)CSc2nc(=O)n3cccc(C)c3n2)c1,-8.8,1.2,1.3,7.0,2.5
Cc1noc(C)c1NC(=O)N(C)C[C@H]1Oc2ncc(C#CC(C)C)cc2C(=O)N([C@H](C)CO)C[C@@H]1C,nt,2.9,-0.8,0.6,-0.6
Cc1ccc(Nc2ncnc3sccc23)c(C)c1,0.1,-1.7,42.1*,1.0,-0.1
COc1ccccc1C(=O)N/C(=C\c1ccccc1)C(=O)NC(Cc1ccccc1)C(=O)O (stereo not drawn),1.4,-3.3,7.7,4.2,69.9*
O=C1CN(C(=O)COc2ccc(Cl)c(Cl)c2)c2ccccc2N1,-2.2,0.7,-6.1,4.5,0.8
O=C(C[C@@H]1C[C@H]2c3cc(NS(=O)(=O)c4ccccc4)ccc3O[C@H]2[C@H](CO)O1)N1CCOCC1,nt,-0.7,-1.0,3.0,0.0
Cc1ccc(SCCC(=O)NC2CC2)cc1,9.8,-1.4,6.5,-3.2,16.0*

# Source: PubChem (Broad Institute)
